In ChEMBL document CHEMBL5380787, “Optimized M24B Aminopeptidase Inhibitors for CARD8 Inflammasome Activation” (J Med Chem, 2023):
Active and inactive are the calls of the source. No cut-off for these calls is given here.

Experiments:
RAW264.7 [1] = experiment: Induction of pyroptosis in mouse RAW264.7 cells expressing NLRP1B allele 1 assessed as LDH release at 10 uM incubated for 24 hrs; format: functional, cell-based
Summary of the method: (§1)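 RAW264.7 cells in DMEM with L-glutamine and 10% FBS, 5 × 10^5 cells/well, treated 24 h. LDH in supernatant measured relative to a 9% Triton X-100 lysis control. GSDMD cleavage by immunoblot of PBS-sonicated lysates with protein normalized. Mean ± SEM of three biological replicates.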

HEK-293T [2] = experiment: Induction of pyroptosis in human HEK293T cells expressing CASP1 and GSDMD cotransfected with dTAG-CARD8ZUC and CARD8 FIIND S297A assessed as destabilization of DPP9-CARD8 ternary complex by measuring LDH release at 10 uM incubated for 6 hrs in presence of dTAG13; format: functional, cell-based
Summary of the method: (§2)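 HEK293T cells stably expressing CASP1 and GSDMD, 1.5 × 10^5 cells/well. 24 h later treated with dTAG-13 (500 nM) plus compound, DMSO as vehicle, for 6 h. Read-outs were supernatant LDH against a lysis control and GSDMD immunoblot.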

BMDM [3] = experiment: Induction of pyroptosis in C57BL/6J mouse BMDM cells expressing NLRP1A and NLRP1B allele 2 assessed as GSDMD clevage at 10 uM incubated for 24 hrs by immunoblot analysis; format: functional, cell-based
Summary of the method: (§3)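 Bone marrow from femurs and tibias of 7–12-week-old C57BL/6J mice, red cells lysed. Cells differentiated 6 days at 37 °C in DMEM with 10% FBS and 15–20% L-cell medium, then replated. Exposure 24 h. LDH in supernatant measured relative to a 9% Triton X-100 lysis control. For GSDMD cleavage, cells sonicated in PBS, protein normalized, SDS-PAGE immunoblot.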

THP-1 [4] = experiment: Induction of pyroptosis in CARD8 knockout human THP-1 cells harboring dox-inducible […] E274R mutant assessed as cell death by measuring LDH release at 10 uM pretreated with doxycycline for 16 hrs followed by compound addition and measured after 6 hrs; format: functional, cell-based
Summary of the method: (§4)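 CARD8−/− THP-1 cells stably carrying DOX-inducible CARD8 E274R, grown in RPMI 1640 with 10% FBS, 5 × 10^5 cells/well. DOX (100 ng/mL) for 16 h or no DOX, then compound for 6 h. Supernatant LDH measured relative to a Triton X-100 lysis control. GSDMD cleavage by SDS-PAGE immunoblot of protein-normalized lysates.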

BMDM [5] = experiment: Induction of pyroptosis in C57BL/6J mouse BMDM cells expressing NLRP1A and NLRP1B allele 2 assessed as LDH release at 10 uM incubated for 24 hrs; format: functional, cell-based; summary of the method: as §3
RAW264.7 [6] = experiment: Induction of pyroptosis in mouse RAW264.7 cells expressing NLRP1B allele 1 assessed as GSDMD clevage at 10 uM incubated for 24 hrs by immunoblot analysis; format: functional, cell-based; summary of the method: as §1
HEK-293T [7] = experiment: Induction of pyroptosis in human HEK293T cells expressing CASP1 and GSDMD cotransfected with dTAG-CARD8ZUC and CARD8 FIIND S297A assessed as destabilization of DPP9-CARD8 ternary complex by measuring GSDMD clevage at 10 uM incubated for 6 hrs in presence of dTAG13 by immunoblot analysis; format: functional, cell-based; summary of the method: as §2
N/TERT-1 = experiment: Cytotoxicity against immortalized human N/TERT-1 Keratinocytes expressing human NLRP1 assessed as cell death at 10 uM incubated for 24 hrs by celltiter-glo assay; format: functional, cell-based
Summary of the method: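 N/TERT-1 keratinocytes grown in keratinocyte serum-free medium with penicillin/streptomycin, bovine pituitary extract (25 μg/mL) and EGF (0.2 ng/mL), 37 °C, 5% CO2. Compound added by pintool to 2000 cells/well, 24 h exposure. Viability read by CellTiter-Glo luminescence after 2 min shaking and 10 min at 25 °C. Mean ± SEM of three biological replicates.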

THP-1 [8] = experiment: Induction of pyroptosis in CARD8 knockout human THP-1 cells harboring dox-inducible […] E274R mutant assessed as GSDMD cleavage at 10 uM pretreated with doxycycline for 16 hrs followed by compound addition and measured after 6 hrs by immunoblot analysis; format: functional, cell-based; summary of the method: as §4
[9] = biological target: T1, Xaa-Pro dipeptidase (Homo sapiens) (UniProt P12955); experiment: Inhibition of recombinant human PEPD using Ala-Pro as substrate assessed as alanine release by measuring increase in fluorescense signal by fluorescence based analysis
T1 sequence (whole entry): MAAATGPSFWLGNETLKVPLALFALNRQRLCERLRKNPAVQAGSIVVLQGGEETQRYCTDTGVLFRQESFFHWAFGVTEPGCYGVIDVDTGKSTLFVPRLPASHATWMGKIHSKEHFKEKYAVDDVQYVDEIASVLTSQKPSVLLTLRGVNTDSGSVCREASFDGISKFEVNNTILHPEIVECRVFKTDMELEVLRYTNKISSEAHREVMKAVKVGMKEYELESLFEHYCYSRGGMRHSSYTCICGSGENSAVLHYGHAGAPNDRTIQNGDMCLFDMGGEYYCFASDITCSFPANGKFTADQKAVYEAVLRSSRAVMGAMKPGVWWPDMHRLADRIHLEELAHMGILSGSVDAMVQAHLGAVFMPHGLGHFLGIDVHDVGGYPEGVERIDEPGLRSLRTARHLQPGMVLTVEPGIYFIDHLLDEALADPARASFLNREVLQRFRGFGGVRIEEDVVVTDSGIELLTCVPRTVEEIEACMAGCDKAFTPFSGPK

[10] = Stability of the compound in human MV4-11 cells assessed as esterase-mediated hydrolysis by LC-MS analysis; format: ADME, cell-based
Summary of the method: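 Compound was incubated in conditioned medium from MV4;11 cells for 24 h at 37 °C, and LC/MS then measured intact ester remaining and the de-esterified free acid. n = 3, mean ± SEM.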

Xaa-Pro aminopeptidase 1 [11] = biological target: T2, Xaa-Pro aminopeptidase 1 (Homo sapiens, UniProt Q9NQW7); experiment: Inhibition of 6-His tagged XPNPEP1 (unknown origin) expressed in Escherichia coli Rosetta DE3 cells using H-Lys(abz)-Pro-Pro-pNA as substrate incubated for 60 mins by fluorescence based analysis
Summary of the method: (§5)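 His6-tagged XPNPEP1 was expressed in E. coli Rosetta DE3 (IPTG, 16 h, 37 °C) and purified on TALON resin. Enzyme at 3.5 nM was exposed to compound, then H-Lys(abz)-Pro-Pro-pNA was added at 100 μM final. Fluorescence (Ex/Em 320/410) was followed for 60 min. Single-point inhibition used 20 μM; IC50 as mean ± SEM of three biological replicates.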

[12] = Stability of the compound in human MV4-11 cells assessed as esterase-mediated hydrolysis measured after 8 hrs by LC-MS analysis; format: ADME, cell-based; conditions: mv4-11, 8 h
Xaa-Pro aminopeptidase 1 [13] = biological target: T2, Xaa-Pro aminopeptidase 1; experiment: Inhibition of 6-His tagged XPNPEP1 (unknown origin) expressed in Escherichia coli Rosetta DE3 cells using H-Lys(abz)-Pro-Pro-pNA as substrate at 20 uM incubated for 60 mins by fluorescence based analysis relative to control; summary of the method: as §5
[14] = biological target: T1, Xaa-Pro dipeptidase (Homo sapiens); experiment: Inhibition of recombinant human PEPD using Ala-Pro as substrate assessed as alanine release by measuring increase in fluorescense signal at 1 uM by fluorescence based analysis relative to control
Summary of the method: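 Recombinant human PEPD at 50 nM was incubated with Ala-Pro at 40 μM final and compound. Released alanine was detected by coupled alanine transaminase/pyruvate oxidase conversion to H2O2 and resorufin fluorescence (Ex/Em 535/587 nm) at 25 °C.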

OCI-AML2 [15] = experiment: Cytotoxicity against human OCI-AML2 cells assessed as reduction in cell viability at 1 uM incubated for 24 hrs by celltiter-glo assay relative to control; format: functional
Summary of the method: (§6)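 Single-dose viability screen. MV4;11 or OCI-AML2 cells at 2000 cells/well were exposed to 1 μM compound for 24 h. Viability was read by CellTiter-Glo luminescence and expressed as percent inhibition. Values are means of three biological replicates.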

MV4-11 [16] = experiment: Cytotoxicity against CASP1 knockout human MV4-11 cells assessed as reduction in cell viability incubated for 24 hrs by celltiter-glo assay; format: functional, cell-based; conditions: MV4-11, 24 h
Summary of the method: (§7)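 MV4;11 cells (WT or CASP1−/−), grown in RPMI 1640 with 10% FBS at 37 °C, 5% CO2, plated 2000 cells/well, dosed by pintool across 100 μM to 15.2 nM in three-fold steps for 24 h. Viability by CellTiter-Glo luminescence after 2 min shaking and 10 min at 25 °C. IC50 as mean ± SEM of three biological replicates.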

MV4-11 [17] = experiment: Cytotoxicity against human MV4-11 cells assessed as reduction in cell viability at 1 uM incubated for 24 hrs by celltiter-glo assay relative to control; format: functional; summary of the method: as §6
OCI-AML2 [18] = experiment: Induction of cell death in human OCI-AML2 cells assessed as increase in PI uptake at 6.25 uM incubated for 6 hrs by PI staining based fluorescence analysis; format: functional
Summary of the method: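 PI flux assay. 2 × 10^4 MV4;11 (WT, CARD8−/− or CASP1−/−) or OCI-AML2 cells in RPMI were given compound at 6.25 μM plus PI at 10 μM final. Fluorescence (Ex/Em 535/617 nm) was read every 5 min at 37 °C for 6 h, baseline-corrected to DMSO and normalized to the maximum response. n = 3.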

MV4-11 [19] = experiment: Cytotoxicity against human MV4-11 cells assessed as reduction in cell viability incubated for 24 hrs by celltiter-glo assay; format: functional, cell-based; conditions: MV4-11, 24 h; summary of the method: as §7

T2 sequence (Q9NQW7 whole entry): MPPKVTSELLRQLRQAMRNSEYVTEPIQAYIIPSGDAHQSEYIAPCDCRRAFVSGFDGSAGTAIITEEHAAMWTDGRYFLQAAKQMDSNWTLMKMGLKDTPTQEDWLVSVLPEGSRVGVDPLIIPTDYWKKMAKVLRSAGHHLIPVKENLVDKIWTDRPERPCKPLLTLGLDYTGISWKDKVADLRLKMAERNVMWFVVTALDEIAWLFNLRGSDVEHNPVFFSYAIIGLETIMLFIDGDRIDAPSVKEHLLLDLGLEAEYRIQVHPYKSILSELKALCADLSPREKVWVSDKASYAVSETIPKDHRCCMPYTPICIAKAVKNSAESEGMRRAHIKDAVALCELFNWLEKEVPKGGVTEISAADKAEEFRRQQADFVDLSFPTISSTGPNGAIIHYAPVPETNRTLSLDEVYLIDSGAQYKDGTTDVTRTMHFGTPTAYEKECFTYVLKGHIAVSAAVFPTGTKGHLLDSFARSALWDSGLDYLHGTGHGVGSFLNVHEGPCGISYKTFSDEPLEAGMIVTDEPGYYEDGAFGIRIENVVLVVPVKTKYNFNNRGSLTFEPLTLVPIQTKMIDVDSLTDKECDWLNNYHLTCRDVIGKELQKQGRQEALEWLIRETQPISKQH

CC(C)[C@H](N)C(=O)N1CCC[C@H]1B(O)O
Activity (RAW264.7 [1]): Active | Activity (HEK-293T [2]): Active | Activity (BMDM [3]): Active | Activity (THP-1 [4]): inactive | Activity (BMDM [5]): Active | Activity (RAW264.7 [6]): Active | Activity (HEK-293T [7]): Active | Activity (N/TERT-1): Active | Activity (THP-1 [8]): inactive

CC(C)C[C@@H](N)[C@H](O)C(=O)N1CCC[C@H]1C(=O)OC1CCCC1
inhibition [9]: Active | Stability [10]: Stable | inhibition (Xaa-Pro aminopeptidase 1 [11]): Active

CC(C)C[C@@H](N)[C@H](O)C(=O)N1CCC[C@H]1C(=O)OC(C)(C)C
inhibition [9]: Active | Stability [10]: Stable | inhibition (Xaa-Pro aminopeptidase 1 [11]): Active | Stability [12]: Unstable

COC(=O)[C@@H](NC(=O)[C@@H]1CCCN1C(=O)[C@@H](O)[C@H](N)CC(C)C)C(C)C
inhibition (Xaa-Pro aminopeptidase 1 [13]): 65% | inhibition [14]: 42% | Activity (OCI-AML2 [15]): 32% | IC50 (MV4-11 [16]): > 20 µM | Activity (MV4-11 [17]): 59% | Activity (OCI-AML2 [18]): Active | IC50 (MV4-11 [19]): 0.45 µM
